According to the EternaBench riboswitch data:

Tested on: MS2 coat protein
Experiment: apparent Kd, MS2 coat protein; higher = weaker binding; RNA-MaP array; FMN 200 µM where present
Method in brief: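 Binding was read on Illumina sequencing-chip clusters where stalled E. coli RNA polymerase had transcribed each design. A titration of SNAP-549-labelled MS2 coat protein began at 0.7 or 1.5 nM and doubled to 3 µM, once without ligand and once with constant ligand, in 100 mM Tris-HCl pH 7.5, 80 mM KCl, 4 mM MgCl2, BSA, DTT, yeast tRNA and Tween-20. The apparent Kd is the median of filtered per-cluster binding-curve fits, based on green signal normalised to red-channel RNA signal and control-cluster median Fmax.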

[1] = designed as: OFF switch for flavin mononucleotide, no ligand
[2] = ligand present: flavin mononucleotide, designed as: OFF switch for flavin mononucleotide
[3] = designed as: ON switch for flavin mononucleotide, no ligand
[4] = ligand present: flavin mononucleotide, designed as: ON switch for flavin mononucleotide

Row | Sequence | apparent Kd [1] | apparent Kd [2] | apparent Kd [3] | apparent Kd [4]
1 | AUAAAGUCAGGAUAUGUAAAAAUAACGAAAGUUAUAAAUAAACAGAAGGGACAUGAGGAUCACCCAUGUAAAAU | 32.3 nM | 39.6 nM | – | –
2 | AGUCAUACAGGAUAUACAUGAGGAUCACCCAUGUAUAUCCAAAAAAAAUGAUCCUCAUGUAGAAGGGUAUGACA | 15.9 nM | 10.5 nM | – | –
3 | CAGGUAGACUGAGGAUAUACAAAAGACCUAGUCUAUCUAGGUCACAUCACAUGAGGAUCACCCAUGUAGAAGGCAGUCUGCCUG | 16.2 nM | 27.1 nM | – | –
4 | GCCAUCGUAUGAGGAUAUGGCACCGAAACGGUGCCAGAAGGCAUGUCAAUAGACAUGAGGAUCACCCAUGUGUUAUCGAUGGCA | – | – | 379 nM | 36.5 nM
5 | UAAUGUAUAUAGGAUAUCUAGCUGGAUACAGCUAGAGAAGGAUGUACAUGAGGAUCACCCAUGUAAAUCUCAAU | 18.3 nM | 31.2 nM | – | –
6 | CUUCGACAUGAGGAUCACCCAUGUCAGGAUAUUGUGUAUCUGGUUUUUUACAGAUAGACAAGAAGGGAUGUGUU | 27.1 nM | 23.4 nM | – | –
7 | GGAUAGGACAGAGGAUAUACGUGCUAGAGAUACUAGCAAAAUUUCCUCACAUGAGGAUCACCCAUGUAGAAGGCUGUGCUAUCG | 16.4 nM | 343 nM | – | –
8 | AUCGUGCUAGGAUAUACAGACGGGUGUAGACGUGCAGGCAAACAUGAGGAUCACCCAUGUAGAAGGAGUAGUUA | 159 nM | 88.8 nM | – | –
9 | CCUCGACAUGAGGAUCACCCAUGUCAGGAUAUUGUGUUUUUGGUUUUUUACCUUUAGGCAAGAAGGGAUGUGUG | 16 nM | 21.4 nM | – | –
10 | GUACAUGAGCAGAAGGGCAUUUAAUUAGAUUUUUAUGUUGAUCAGAUAUGCAGGAUAUGUUAAACAUGAGGAUCACCCAUGUAC | – | – | 235 nM | 44.2 nM
11 | GCUGAAUGAACAUGAGGAUCACCCAUGUACAGGAAACUGAAUGAGGAUAUCCAUAGCAAAGCUAUGGAGAAGGCAUGGGUCAGC | – | – | 338 nM | 94 nM
12 | ACAAAGGUAGGAUAUCGGACUAUGGACAUGAGGAUCACCCAUGUGCGUCCAAUGCCCAACCGAGAAGGACCAACAG | 47.1 nM | 89 nM | – | –
13 | GCUGGUCGAGGAUAUGCAAUCGUGCUUCGGCACGUAAGGUCACAUGAGGAUCACCCAUGUAGAAGGUGACCAGC | 17.1 nM | 23.3 nM | – | –
14 | UUCGUGGCAUCUCGCGCAUGUCCACAUGAGGAUCACCCAUGUCAGGAUAUACGGAAUGUCGUUCCGUAGAAGGGACAAGGGCUG | 139 nM | 112 nM | – | –
15 | GAUUUAGAGCAGGAUAUCAUAGAAAUGUAUGAAUGAGAAGGGCUCACAUGAGGAUCACCCAUGUGGUCCUAGAU | 25.4 nM | 240 nM | – | –
16 | AUCGUAACAGGAGGAUAUUACACUCGGUUGGUCCGCUGCGGGUUGAAACAUGAGGAUCACCCAUGUAAGAAGGCCUGUGUGACU | 317 nM | 103 nM | – | –
17 | AUGCUAGUGUGAGGAUAUACAUGAGGAUCACCCAUGUGUCCGAAGUACCGGACAUGAGGUACGUCGUAGAAGGUACAUUAGCAU | 21 nM | 102 nM | – | –
18 | CCGUUACAUGAGGAUCACCCAUGUGAGGAUAUCGGGAUGACUGGCAGCGUGCGGGACUCGAGAAGGCACUGGGC | 46.1 nM | 41.5 nM | – | –
19 | UAUUACAGAUAAGGAUAUUGACAUGAGGAUCACCCAUGUAUUUGGGAAUGUUUACUGAAUUCUUACGAGAAGGUAUACGUACUU | 128 nM | 98.7 nM | – | –
20 | CACUCGUGUCUAGGAUAUGAGUGACAAGCGCGAGAUUUUCUCGGCGCUAGCUCAGAAGGAGACAUGAGGAUCACCCAUGUAAGG | 162 nM | 12 nM | – | –
21 | UUGGACGUCGUAAGAUAUGUAGGAUAUUCCUACAUGAGGAUCACCCAUGUUGACAUGGAAGAAGGACAGAAGGACGAUGUCCAU | – | – | 285 nM | 5.51 nM

Row | Sequence | apparent Kd [1] | apparent Kd [2] | apparent Kd [3] | apparent Kd [4]
22 | GCGUUGAACGAGAAGGCCAAUACAUGAGGAUCACCCAUGUUAAGUUGUUUUGGAGGAUAUCGAACGCAUUCAAUAUUGCAACGC | 6.65 nM | 5.84 nM | – | –
23 | GCAGCUAAUGCAGGAUAUCAGCACGUGUAGUGCUGAGAAGGGCACAUGAGGAUCACCCAUGUGAUCAAUUAAUGUUAAUGCUGC | 18.1 nM | 57.5 nM | – | –
24 | CAAUUUAUAACAGGAUAUAUAAUACAAUGAUUAAUAGAAGGGUUUAAUACAUGAGGAUCACCCAUGUCAUGUGUCAUAAUUACC | 40.1 nM | 32 nM | – | –
25 | AAUAACAGAGGAUAUACUAUUUUAUGUGUUUGUUAUUUUGAACAUGAGGAUCACCCAUGUAGAAGGCUGAUUGA | 47 nM | 44 nM | – | –
26 | AUCCAUUGAGAGAAGGGAGUACAUGAGGAUCACCCAUGUGGUCGUUCAUACUCAGGAUAUCUAACUGGGUUAGUGGCGCACGCC | 166 nM | 367 nM | – | –
27 | CGAGUCAUAGCUCCUUAGCCAGCCAGAAGGGUCUACAUGAGGAUCACCCAUGUGGUCUCGAAGGGACAGGAUAUGGAGGGCGUA | 5.39 nM | 7.36 nM | – | –
28 | UCUACUUUACAUGAUUCAUCAACACAGGAUAUACCCGCAACAUGAGGAUCACCCAUGUAGGCCCGGUAGAAGGGUGCUUGGGAA | – | – | 10.8 nM | 6.43 nM
29 | AAGAAGUCAGGAUAUCCAGCUCGUCACUUGCGUGAUGAGUUGGAGAAGGGACAUGAGGAUCACCCAUGUAAAGA | 56.1 nM | 49.3 nM | – | –
30 | UACCUACAUGAGGAUCACCCAUGUCAGGAUAUGUGCUGAGACGACAUCGACUUUCAGCGUAGAAGGGACCAGGG | 24.4 nM | 46.5 nM | – | –
31 | AAAAGGCUAGGAUAUACAUGAGGAUCACCCAUGUGUACUGGACAUGCGGUAUGCGGAUGUAGAAGGAGUAUAAA | 23.4 nM | 62.4 nM | – | –
32 | AAAUAAAACGAUCGGCGAUCCAAACAUGAGGAUCACCCAUGUAGAAGGCACUCUACAUAGUAGAGUGAGGAUAUACGAGAUCGA | 22.1 nM | 584 nM | – | –
33 | AAAAUCACAUGAGGAUCACCCAUGUACCGAGUUAAGGCUACAUAGGAUAUGACAAGUAUAGCUUGUCAGAAGGGUGAGUCUCGC | – | – | 58.2 nM | 97.7 nM
34 | AGUUUUGUACAUGAGGAUCACCCAUGUUAAUAUGUGGUAGUCAGAAGGCAUUGUUAGUGUUUAUAUGAGGAUAUGAUUAGUCAG | – | – | 50.3 nM | 26.4 nM
35 | UCCUCACAUGAGGAUCACCCAUGUCAGGAUAUACCCAAAGCUGCGAAAAUAUCCAGCUGUAGAAGGGACAGGCU | 18.3 nM | 20.1 nM | – | –
36 | GGAUAGGACAGAGGAUAUACGUGCUAGAGAUACUAGCAAAAUUUCCUCACAUGAGGAUCACCCAUGUAGAAGGCUGUCGUAUCG | 15.3 nM | 334 nM | – | –
37 | UGAUACUAAGAGAAGGUACAAACUACAUAUUACAUACAUGAGGAUCACCCAUGUUGGUGAAUAAGUAAGGAUAUUUUACUAUAU | 15.4 nM | 12.4 nM | – | –
38 | GUAGAGUAGUGAGGAUAUACGAGCUCGAUAGAGCGGCGAUCCAAUAAUACAUGAGGAUCACCCAUGUAGAAGGCACUUCUCUAC | 6.71 nM | 91 nM | – | –
39 | GGAUGACAAAGUCAUCCAAUACGAACAUGAGGAUCACCCAUGUAGGAUAUGCUACUCAAAGAGUAGCAGAAGGACAUGUGCCUU | 33.8 nM | 252 nM | – | –
40 | AGGGAGUUAGGAUAUGCUGCUCGUCACUUGCGUGAUGAGUAGCAGAAGGGACAUGAGGAUCACCCAUGUAAAGA | 42.1 nM | 24.7 nM | – | –
41 | UCCGAACAUGAGGAUCACCCAUGUGAGGAUAUAGACGUGAAUUAAACACGUAACAAAACUAGAAGGCACUGGGC | 14.7 nM | 13.2 nM | – | –
42 | GCACUUCGGCAGAAGGGACUAUGGGUAUGGUAGUCAGGAUAUGCAGGGUGGGCGUUUCACAUGAGGAUCACCCAUGUAGGACCA | – | – | 15.1 nM | 8.52 nM
